Assay results from ChEMBL document CHEMBL3751671, “Synthesis and biological activity of diisothiocyanate-derived mercapturic acids” (Bioorg Med Chem Lett, 2016).

Tests used:
[1] = Antiproliferative activity against human LoVo/DX cells assessed as reduction in cell viability after 72 hrs by SRB assay; type: functional, cell-based
Method in brief: (§1)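 Human colon adenocarcinoma LoVo cells and their doxorubicin-resistant subline LoVo/DX. Growth was read by sulforhodamine B (SRB) staining. IC50 values are means ± SD from at least three experiments, each in triplicate.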

Histone deacetylase = test: Inhibition of HDAC in human LoVo/DX cells using Boc-Lys(Ac)-AMC as substrate assessed as release of AMC pre-incubated for 15 mins followed by substrate addition measured after 3 hrs by indirect spectrofluorometric assay; type: cell-based
Method in brief: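 Crude enzyme was LoVo/DX cell lysate. HDAC activity was read by an indirect spectrofluorometric assay, and IC50 was determined on the lysate.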

BALB/3T3 = test: Cytotoxicity against mouse BALB/3T3 cells after 72 hrs by SRB assay; type: cell-based; settings: BALB/3T3, 72 h
LoVo [2] = test: Antiproliferative activity against human LoVo cells assessed as reduction in cell viability after 72 hrs by SRB assay; type: functional, cell-based; method in brief: as §1
[3] = Selectivity index, ratio of IC50 for mouse BALB/3T3 cells to IC50 for human LoVo/DX cells; type: functional
LoVo [4] = test: Selectivity index, ratio of IC50 for mouse BALB/3T3 cells to IC50 for human LoVo cells; type: functional
LoVo [5] = test: Selectivity index, ratio of IC50 for human LoVo/DX cells to IC50 for human LoVo cells; type: functional
[6] = Potency index, ratio of IC50 for doxorubicin to IC50 for test compound against human LoVo/DX cells assessed as reduction in cell viability after 72 hrs by SRB assay; type: functional
Mus musculus [7] = test: Toxicity in Balb/c mouse assessed as changes in blood biochemical parameters at 900 umol/kg; type: organism-based; settings: in vivo
Method in brief: (§2)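 Preliminary in vivo toxicity study in Balb/c mice given high doses (900 µmol/kg b.w.). Toxicity was judged from body weight changes, blood morphology and blood biochemical analysis.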

Mus musculus [8] = test: Toxicity in Balb/c mouse assessed as changes in body weight at 900 umol/kg; type: organism-based; settings: in vivo; method in brief: as §2
Mus musculus [9] = test: Toxicity in Balb/c mouse assessed as changes in blood morphology at 900 umol/kg; type: organism-based; settings: in vivo; method in brief: as §2
[10] = Homo sapiens, LoVo, 72 h, read-out: IC50

Molecule `CC(=O)N[C@@H](CSC(=S)N[C@H]1CC[C@H](NC(=S)SC[C@H](NC(C)=O)C(=O)O)CC1)C(=O)O` has an IC50 [1] of 3.45 µM, an IC50 (Histone deacetylase) of 3740 µM and an IC50 (BALB/3T3) of 7.27 µM. For the same molecule, the IC50 (LoVo [2]; [10]) was 5.21 µM.

In the case of `COc1ccc(CNC(=S)SC[C@H](NC(C)=O)C(=O)O)cc1`, the IC50 [1] is reported as 4.2 µM, the IC50 (Histone deacetylase) is reported as 2940 µM and the IC50 (BALB/3T3) is reported as 6.9 µM. For the same molecule, the IC50 (LoVo [2]; [10]) was 3.7 µM.

In the case of `Cc1ccc(N=C=S)cc1N=C=S`, the IC50 [1] is reported as 47.3 µM and the IC50 (LoVo [2]; [10]) is reported as 35.2 µM.

With `CCCCCN=C=S` [1-ISOTHIOCYANATOPENTANE] the IC50 [1] was 75.2 µM and the IC50 (LoVo [2]; [10]) was 88.3 µM.

Work on `CC(=O)N[C@@H](CSC(=S)NCc1ccccc1)C(=O)O` yielded an IC50 [1] of 16.8 µM, an IC50 (Histone deacetylase) of 3440 µM and an IC50 (BALB/3T3) of 23.4 µM. For the same molecule, the IC50 (LoVo [2]; [10]) was 11.7 µM.

Work on `CC(=O)N[C@@H](CSC(=S)NCCOCCOCCNC(=S)SC[C@H](NC(C)=O)C(=O)O)C(=O)O` yielded an IC50 [1] of 14.2 µM, a Ratio IC50 [3] of 0.5 and an IC50 (Histone deacetylase) of 4370 µM. For the same molecule, the IC50 (BALB/3T3) was 6.87 µM and the IC50 (LoVo [2]; [10]) was 4.62 µM.

For `CC(=O)N[C@@H](CSC(=S)NCCCNC(=S)SC[C@H](NC(C)=O)C(=O)O)C(=O)O`, the IC50 [1] was 9.55 µM, the IC50 (Histone deacetylase) was 5960 µM and the IC50 (BALB/3T3) was 8.65 µM. The IC50 (LoVo [2]; [10]) was 4.22 µM.

With `CCCNC(=S)SC[C@H](NC(C)=O)C(=O)O` the IC50 [1] was 112 µM, the IC50 (BALB/3T3) was 224 µM and the IC50 (LoVo [2]; [10]) was 151 µM.

In the case of `CC(=O)N[C@@H](CSC(=S)Nc1ccc(NC(=S)SC[C@H](NC(C)=O)C(=O)O)cc1)C(=O)O`, the IC50 [1] is reported as 19.4 µM, the “Ratio IC50” value [3] is reported as 3 and the “Ratio IC50” value (LoVo [4]) is reported as 3. The IC50 (Histone deacetylase) was 290 µM, the IC50 (BALB/3T3) was 79.5 µM and the IC50 (LoVo [2]; [10]) was 23.5 µM.

`CC(=O)N[C@@H](CS)C(=O)O` [ACETYLCYSTEINE] showed an IC50 (Histone deacetylase) of 3160 µM.

Work on `S=C=NCCCN=C=S` yielded an IC50 [1] of 2.44 µM and an IC50 (LoVo [2]; [10]) of 1.84 µM.

With `CCCCCNC(=S)SC[C@H](NC(C)=O)C(=O)O` the IC50 [1] was 42.8 µM, the IC50 (Histone deacetylase) was 3200 µM and the IC50 (BALB/3T3) was 48.5 µM. For the same molecule, the IC50 (LoVo [2]; [10]) was 36.6 µM.

With `CC(=O)N[C@@H](CSC(=S)Nc1ccc(C)c(NC(=S)SC[C@H](NC(C)=O)C(=O)O)c1)C(=O)O` the IC50 [1] was 22.4 µM, the “Ratio IC50” value [3] was 3 and the “Ratio IC50” value (LoVo [4]) was 3. The IC50 (Histone deacetylase) was 450 µM, the IC50 (BALB/3T3) was 54.7 µM and the IC50 (LoVo [2]; [10]) was 20.5 µM.

In the case of `COc1cccc2c1C(=O)c1c(O)c3c(c(O)c1C2=O)C[C@@](O)(C(=O)CO)C[C@@H]3O[C@H]1C[C@H](N)[C@H](O)[C@H](C)O1` [DOXORUBICIN], the IC50 [1] is reported as 7.2 µM, the “Ratio IC50” value (LoVo [5]) is reported as 48 and the IC50 (BALB/3T3) is reported as 0.11 µM.

Work on `CC(=O)N[C@@H](CSC(=S)NCCCOCCOCCOCCCNC(=S)SC[C@H](NC(C)=O)C(=O)O)C(=O)O` yielded an IC50 [1] of 7.93 µM, an IC50 (Histone deacetylase) of 4260 µM and an IC50 (BALB/3T3) of 7.15 µM. For the same molecule, the IC50 (LoVo [2]; [10]) was 2.59 µM.

`S=C=Nc1ccc(N=C=S)cc1` [BITOSCANATE] gave an IC50 [1] of 11.6 µM and an IC50 (LoVo [2]; [10]) of 9.41 µM.

Molecule `COc1ccc(CN=C=S)cc1` has an IC50 [1] of 3.9 µM and an IC50 (LoVo [2]; [10]) of 3.7 µM.

With `CC(=O)N[C@@H](CSC(=S)NCCCC(C)CNC(=S)SC[C@H](NC(C)=O)C(=O)O)C(=O)O` (some centres not stated) the IC50 [1] was 6.6 µM, the IC50 (Histone deacetylase) was 2190 µM and the IC50 (BALB/3T3) was 7.99 µM. The IC50 (LoVo [2]; [10]) was 7.15 µM.

For `CC(=O)N[C@@H](CSC(=S)NC1CCCCC1NC(=S)SC[C@H](NC(C)=O)C(=O)O)C(=O)O` (some centres not stated), the IC50 [1] was 473 µM, the IC50 (Histone deacetylase) was 1660 µM and the IC50 (BALB/3T3) was 75.2 µM. For the same molecule, the IC50 (LoVo [2]; lovo) was “Not Active”.

In the case of `S=C=Nc1cccc(N=C=S)c1`, the IC50 [1] is reported as 55.7 µM and the IC50 (LoVo [2]; [10]) is reported as 46.4 µM.

`CCCCNC(=S)SC[C@H](NC(C)=O)C(=O)O` showed an IC50 [1] of 134 µM, an IC50 (Histone deacetylase) of 3460 µM and an IC50 (BALB/3T3) of 206 µM. It also gave an IC50 (LoVo [2]; [10]) of 130 µM.

`CC(=O)N[C@@H](CSC(=S)NCCc1ccccc1)C(=O)O` gave an IC50 [1] of 7.7 µM, an IC50 (Histone deacetylase) of 3450 µM and an IC50 (BALB/3T3) of 25.3 µM. It also gave an IC50 (LoVo [2]; [10]) of 12.7 µM.

In the case of `CC(=O)N[C@@H](CSC(=S)NCC1CCCC(CNC(=S)SC[C@H](NC(C)=O)C(=O)O)C1)C(=O)O` (some centres not stated), the IC50 [1] is reported as 12.8 µM, the Ratio IC50 [3] is reported as 0.5 and the IC50 (Histone deacetylase) is reported as 2680 µM. For the same molecule, the IC50 (BALB/3T3) was 5.88 µM and the IC50 (LoVo [2]; [10]) was 11.7 µM.

In the case of `CCCN=C=S` [PROPYL ISOTHIOCYANATE], the IC50 [1] is reported as 177 µM and the IC50 (LoVo [2]; [10]) is reported as 181 µM.

For `CC(=O)N[C@@H](CSC(=S)Nc1cccc(NC(=S)SC[C@H](NC(C)=O)C(=O)O)c1)C(=O)O`, the IC50 [1] was > 25 µM, the IC50 (Histone deacetylase) was 970 µM and the IC50 (BALB/3T3) was > 100 µM. The IC50 (LoVo [2]; [10]) was > 25 µM.

For `S=C=NCCCCN=C=S`, the IC50 [1] was 2.35 µM, the “Ratio IC50” value [6] was 3 and the IC50 (LoVo [2]; [10]) was 1.88 µM.

In the case of `CCCCN=C=S` [BUTYL ISOTHIOCYANATE], the IC50 [1] is reported as 265 µM and the IC50 (LoVo [2]; [10]) is reported as 296 µM.

With `S=C=NCc1ccccc1` [BENZYL ISOTHIOCYANATE] the IC50 [1] was 19.8 µM and the IC50 (LoVo [2]; [10]) was 14.5 µM.

For `CC(=O)N[C@@H](CSC(=S)NCCCCNC(=S)SC[C@H](NC(C)=O)C(=O)O)C(=O)O`, the IC50 [1] was 4.84 µM, the Activity (Mus musculus [7]) was “Non-toxic” and the Activity (Mus musculus [8]) was “Non-toxic”. For the same molecule, the Activity (Mus musculus [9]) was “Non-toxic”, the IC50 (Histone deacetylase) was 2330 µM and the IC50 (BALB/3T3) was 5.54 µM. The IC50 (LoVo [2]; [10]) was 2.02 µM.

For `S=C=NCCc1ccccc1` [PHENETHYLISOTHIOCYANATE], the IC50 [1] was 9.8 µM.
